In general, Ki refers to the dissociation constant of the complex between target and ligand, obtained from inhibition or displacement. Lower therefore signals a stronger hold on the target. As usually defined, the inhibition is the percentage by which the read-out fell short of the control. Read a low inhibition as a weak effect.

Among the data in ChEMBL document CHEMBL1144718, “Novel 3-aroylpyrazolo[5,1-c][1,2,4]benzotriazine 5-oxides 8-substituted, ligands at GABAA/benzodiazepine receptor complex: synthesis, pharmacological and molecular modeling studies” (Bioorg Med Chem, 2008) are Ki, inhibition and Activity values, retold here.

Test [1] can be described thus: Displacement of [3H]flumazenil from GABAA/BzR complex in bovine cerebral cortex membrane. Format: cell membranes, Bos taurus. Summed up: (§1)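 Bovine cerebral cortex membranes in 50 mM Tris-citrate pH 7.4 incubated with [3H]Ro15-1788 (1–2 nM) for 1 h at 4 °C to equilibrium; nonspecific binding with 10^-5 M diazepam; DMSO ≤1%. Ki from ≥6 concentrations (10^-9–10^-5 M) by curve fitting and Cheng–Prusoff; percent inhibition at 10 µM; five determinations, triplicate.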
(Displacement assays read how much labelled ligand stays bound in the presence of the test substance.)

The species entered for a further test is Bos taurus. Put plainly: Displacement of [3H]flumazenil from GABAA/BzR complex in bovine cerebral cortex membrane at 10 uM. Format: cell membranes. A digest of the protocol:
as §1

The test system of test [2] is Mus musculus. Put plainly: Sedative activity in CD1 albino mouse assessed as reduction of spontaneous motility at 3 mg/kg, ip after 20 mins by hole-board test. In kind it is functional, organism-based. Details: dose 3 mg/kg. A digest of the protocol: (§2)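 Hole-board test in male CD-1 mice (22–24 g) after an ip dose in saline (10 ml/kg). Each mouse explored the panel and holes alone for 5 min. Spontaneous motility was scored as panel movements and curiosity as exploration of the holes.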

Test [3] has as its system Mus musculus. Put plainly: Anticonvulsant activity against pentylenetetrazole-induced seizure in CD1 Albino mouse assessed as shock latency at 1 mg/kg, ip after 20 mins. On the set-up: dose 1 mg/kg. Format: functional, organism-based. A digest of the protocol: (§3)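 In male CD-1 mice (22–24 g), drug in saline was given ip at 10 ml/kg; the test ran 20 min later. PTZ 90 mg/kg sc was the convulsant. Latency (s) to shock and to convulsions was scored, and clonic generalized convulsions were counted over 30 min. Significance was set at P < 0.05 versus controls.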

Test [4] relates to Mus musculus. Put plainly: Sedative activity in CD1 albino mouse assessed as reduction of curiosity at 3 mg/kg, ip after 20 mins by hole-board test. Format: functional, organism-based. On the set-up: dose 3 mg/kg. Summed up:
as §2

Test [5] has as its system Mus musculus. Nature of the test: Amnesic activity in CD1 albino mouse at 1 mg/kg, ip. On the set-up: dose 1 mg/kg. Format: functional, organism-based. Summed up: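 Male CD-1 mice (22–24 g) given drug ip in 0.9% saline at 10 ml/kg. Passive-avoidance training followed treatment, and retention was tested 24 h later. Read-out was latency to enter the dark compartment in both sessions, capped at 60 s (training) and 180 s (retention). Means ± SEM of 15–18 mice.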

The subject of test [6] is Mus musculus. Put plainly: Anticonvulsant activity against pentylenetetrazole-induced seizure in CD1 Albino mouse assessed as convulsant latency at 1 mg/kg, ip after 20 mins. On the set-up: dose 1 mg/kg. In kind it is functional, organism-based. Summed up: as §3

Structures are written as SMILES. Calls of active or inactive are those of the source. No cut-off for these calls is given here.

Turning to `CCOc1ccc2c(c1)n1ncc(C(=O)c3cccnc3)c1n[n+]2[O-]`, the Ki in test [1] is 2000 nM. In turn, `CC(=O)c1cnn2c1n[n+]([O-])c1ccc(Cl)cc12` gave a Ki in test [1] of 551 nM. Molecule `CCOc1ccc2c(c1)n1ncc(C(=O)c3cccs3)c1n[n+]2[O-]` showed an inhibitory constant (Ki) in test [1] of 45 nM. This Ki lies about 12-fold lower than the previous one. Molecule `O=C(c1cccs1)c1cnn2c1nnc1ccc(Oc3ccccc3)cc12` had a Ki in test [1] of 14.7 nM. Molecule `Cn1cccc1C(=O)c1cnn2c1n[n+]([O-])c1ccc(Oc3ccccc3)cc12` returned a Ki in test [1] of 1300 nM.

For `CCOc1ccc2c(c1)n1ncc(C(=O)c3cccn3C)c1n[n+]2[O-]`, the Ki in test [1] is 819 nM. Regarding `O=Cc1cnn2c1n[n+]([O-])c1ccc(Cl)cc12`, in the test filed under Bos taurus, the inhibition turned out to be 64%. The molecule `O=C(c1ccc[nH]1)c1cnn2c1nnc1ccc(Cl)cc12` registered a Ki in test [1] of 1940 nM. Consider `Cn1cccc1C(=O)c1cnn2c1n[n+]([O-])c1ccc(Cl)cc12`, for which the Ki in test [1] worked out at 5200 nM.

In turn, `O=C(c1cccs1)c1cnn2c1n[n+]([O-])c1ccc(OCc3ccccc3)cc12` returned an inhibition constant Ki in test [1] of 2.7 nM. `O=C(c1ccco1)c1cnn2c1n[n+]([O-])c1ccc(OCc3ccccc3)cc12` registered a Ki in test [1] of 1.4 nM. On to `COc1ccccc1C(=O)c1cnn2c1n[n+]([O-])c1ccc(Cl)cc12`, for which, in test [1], the Ki turned out to be 4200 nM.

For the molecule `CN1C(=O)CN=C(c2ccccc2)c2cc(Cl)ccc21` [DIAZEPAM], the outcome in the test on Mus musculus [2], in the test on Mus musculus [4] and in the test with Mus musculus [5] was Active. Besides, the result in the test on Mus musculus [3] and in the test on Mus musculus [6] was inactive. For the same molecule, affinity in test [1] was put at a Ki of 10 nM.

In turn, `CC(=O)c1cnn2c1n[n+]([O-])c1ccc(Oc3ccccc3)cc12` gave an inhibition constant (Ki) in test [1] of 53 nM.

`O=C(c1ccco1)c1cnn2c1n[n+]([O-])c1ccc(Cl)cc12`: in test [1], the Ki turned out to be 72 nM.
